The list is not random: actives were taken first. Their share in the collection is about 3.7%.
MC4R ag barr – agonists of human melanocortin 4 receptor (MC4R) beta-arrestin | activation, % at 8.9 µM | P32245 | U2OS MC4R beta-arrestin complementation, luminescence; percent of melanotan II response, DMSO zero | actives 0.98% (n = 360,000);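 active = activation above a per-plate cutoff, the mean activation of sample wells on that plate plus 3 SD, cut at about 8% in these data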
Target sequence (P32245 whole entry, looked up): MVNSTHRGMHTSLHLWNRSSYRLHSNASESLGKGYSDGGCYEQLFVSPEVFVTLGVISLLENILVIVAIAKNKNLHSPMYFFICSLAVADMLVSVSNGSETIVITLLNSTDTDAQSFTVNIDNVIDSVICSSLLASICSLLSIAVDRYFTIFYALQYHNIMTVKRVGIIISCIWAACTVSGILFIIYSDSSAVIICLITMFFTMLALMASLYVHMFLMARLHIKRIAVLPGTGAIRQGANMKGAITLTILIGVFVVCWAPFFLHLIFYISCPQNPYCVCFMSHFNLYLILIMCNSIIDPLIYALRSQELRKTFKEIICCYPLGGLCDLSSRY
Exocytosis inh – blocks lytic granule exocytosis; TALL-104 LAMP-1 surface exposure, flow cytometry; cells stimulated with thapsigargin and PMA; inhibition, % at 10 µM; actives 0.66% (n = 360,000); AID 651702;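 active = inhibition above about 55%, limit read from the data; inconclusive = no clear call, values can overlap the other calls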
Myeloid diff 2 – compounds promoting myeloid differentiation; ER-HoxA9 myeloid progenitors, lysozyme-GFP differentiation, flow cytometry; calls only at 10 µM; actives 1% (n = 360,000); AID 624256;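 active = normalized GFP-positive differentiation at or above the plate's own cutoff, the solvent-only control mean plus 3 SD; inconclusive = no clear call, values can overlap the other calls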;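 also: cells exposed to compound for four days before flow analysis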
EBI2 antag – blocks human EBI2 receptor beta-arrestin signaling; P32249; inhibition, % at 5 µM; actives 0.81% (n = 360,000); EBI2 beta-arrestin recruitment, luminescence, 7a,25-OHC stimulated; in the data active = inhibition above about 38%;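 also: enzyme fragment complementation signal reports receptor beta-arrestin coupling in cells; 0% = agonist plus DMSO wells and 100% = wells without agonist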
Target sequence (P32249 whole entry, looked up, the tested form may be a part): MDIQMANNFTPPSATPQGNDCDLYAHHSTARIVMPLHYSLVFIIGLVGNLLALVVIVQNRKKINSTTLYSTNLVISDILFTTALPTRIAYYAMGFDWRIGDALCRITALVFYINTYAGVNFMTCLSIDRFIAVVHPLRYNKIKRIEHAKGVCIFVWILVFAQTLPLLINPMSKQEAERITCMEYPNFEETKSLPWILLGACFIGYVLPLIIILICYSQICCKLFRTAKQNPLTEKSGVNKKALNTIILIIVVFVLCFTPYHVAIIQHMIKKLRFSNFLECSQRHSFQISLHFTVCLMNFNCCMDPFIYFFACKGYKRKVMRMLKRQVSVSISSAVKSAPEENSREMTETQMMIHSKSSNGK
MC4R antag cAMP – blocks human MC4R cAMP signaling; actives 0.48% (n = 360,000); P32245; AID 540295; inhibition, % at 6.5 µM; MC4R-expressing cells, MTII-stimulated cAMP, LANCE TR-FRET;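 active = inhibition above its plate's cutoff, the mean of tested wells on that plate plus 3 SD, cut at about 29% in these data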;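 also: 0% = Melanotan II alone and 100% = Melanotan II plus saturating MCL0020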
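Test system: U2OS cells stably expressing human melanocortin 4 receptor (MC4R); also added: Melanotan II challenge; compound: 6.5 µM single dose; timing: 30-min compound preincubation, 1-h Melanotan II challenge, 1-h detection, room temperature; signal: Eu-cAMP/anti-cAMP TR-FRET, emission 671 nm; repeats: one well per compound, no replicates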
Myeloid diff CP1 – myeloid differentiation induction. shares compounds with Myeloid diff 2. actives 2% (n = 2,300). ER-HoxA9 myeloid progenitors, GFP/Mac1 double-positive flow. AID 651706. calls only;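 active = share of green or green-and-red cells above 9 and 9% in run 1 or 4 and 3% in run 2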
GFP autofluor – flagged as fluorescent in myeloid differentiation counter-screen | shares compounds with Myeloid diff 2 | ER-HoxA9 myeloid progenitors, no estrogen, GFP autofluorescence flow cytometry; vehicle wells 0%, positive control 100% | fluorescence response, % (test concentration not listed) | actives 7.4% (n = 2,300);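 active = over 5% cells positive for green fluorescent reporter, or over 2% positive for both it and APC stain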;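 also: range taken on the double positive population between DMSO and positive control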
An asterisk follows results filed as active; i = inactive; ? = inconclusive; · = no result given; + = active, no number.

SMILES | MC4R ag barr | Exocytosis inh | Myeloid diff 2 | EBI2 antag | MC4R antag cAMP | Myeloid diff CP1 | GFP autofluor
CC(O)C(=O)N/N=C/c1ccccc1C(=O)O (stereo not given) | 0 | -2 | i | -8 | 18 | i | 0
N#C/C(=C/c1ccc(-c2ccc([N+](=O)[O-])cc2)o1)c1nnc(N2CCOCC2)n1-c1ccccc1 | -2 | 28 | + | -18 | -1 | i | 4
Fc1ccccc1N1CCN(C2CCCN(Cc3ccccc3C(F)(F)F)C2)CC1 (stereo not given) | 3 | 16 | + | 0 | 1 | i | 0
CCOC(=O)c1[nH]c2ccc(Br)cc2c1NC(=O)CCN1CCCC(C)(C)C1 | 0 | -1 | + | 6 | 5 | i | 0
CCCc1nc2c3ccccc3ccn2c1Cc1ccc(OC)cc1C | · | -3 | + | 4 | · | + | 1
CC(=O)n1cc(C2C(=O)CCCC2=O)c2ccccc21 | -1 | 1 | i | -5 | 5 | i | 1
Cc1nnc(SCC(=O)NC2CCCC2)n1C(C)C | -1 | -2 | i | -7 | -4 | · | ·
COC(=O)c1sc2ccccc2c1N | -1 | -2 | i | -2 | 7 | · | ·
CC1CCCC(NC(=O)C2CCN(S(=O)(=O)N3CCCCCC3)CC2)C1C (stereo not given) | -2 | -1 | i | -3 | 11 | · | ·
COC(=O)C1CC2=C(CCCC2=O)NC1=O (stereo not given) | -1 | 1 | i | -4 | 3 | i | 0
O=[N+]([O-])c1cnc2ccccc2c1 | 2 | -2 | i | -5 | 2 | · | ·
CCN(CC)S(=O)(=O)c1ccc(N/N=C/c2ccc(O)cc2)nc1 | 2 | -1 | i | -1 | -2 | i | 0
Cc1ncsc1CCSc1nc2ccccc2c(=O)n1C | 2 | -4 | i | 6 | -21 | i | 0
O=C(Nc1cccc2ccccc12)c1csc([C@@H]2O[C@H](CO)[C@H](O)[C@H](O)[C@H]2O)n1 | -1 | 0 | i | -4 | 7 | · | ·
Cc1c(CCOC(=O)c2cc([N+](=O)[O-])cc([N+](=O)[O-])c2)sc[n+]1CC(=O)c1ccccc1 | -3 | -2 | i | 0 | 4 | · | ·
COc1ccc(CN(Cc2cccnc2)S(=O)(=O)c2ccc(-n3cnnn3)c(OC)c2)cc1 | -4 | 22 | i | 4 | 9 | · | ·
COCCN=c1scc(-c2ccc3c(c2)NC(=O)CO3)n1/N=C(\C)c1ccc(O)cc1 | -3 | 13 | i | 37 | 12 | · | ·
C/C(=N\NC(=O)c1ccc2c(c1)OCO2)c1ccc(NC(=O)CCCC(=O)O)cc1 | -1 | -3 | i | -1 | 2 | i | 0
S=C(c1ccccc1)N1CCN(c2ccccc2)CC1 | 0 | -1 | i | 4 | 4 | · | ·
CCN1CCN(CCCNC(=O)CS(=O)(=O)Cc2nc(-c3cccc(OC)c3)oc2C)CC1 | 1 | -2 | i | -18 | 7 | i | 1
NC(=O)NC(Cc1ccccc1)c1ccccc1 (stereo not given) | 1 | 1 | + | -19 | 18 | i | 0
COc1cc2c(cc1N/C=C(\C#N)c1nc(-c3ccc(F)cc3)cs1)oc1ccccc12 | -1 | -2 | + | -7 | 5 | i | 7.2*
O=C(CSc1nc2ccccc2n1CC(=O)N1CCCC1)NCc1ccc2c(c1)OCO2 | -3 | 3 | i | 3 | 19 | i | 0
O=C1COc2ccc3ccccc3c21 | 0 | 4 | i | -7 | 6 | i | 1
O=C(O)C1C(c2ccccc2)C(C(=O)OCc2ccco2)C1c1ccccc1 (stereo not given) | -2 | 0 | i | 6 | 3 | · | ·
SMILES | MC4R ag barr | Exocytosis inh | Myeloid diff 2 | EBI2 antag | MC4R antag cAMP | Myeloid diff CP1 | GFP autofluor
COc1ccc(-c2n[nH]c(=S)n2-c2ccc(C)cc2)cc1OC | 0 | 8 | i | 2 | 22 | · | ·
O=[N+]([O-])c1ccc(Cl)c(CN2CCN(c3ncccn3)CC2)c1 | 1 | -6 | i | -1 | -10 | · | ·
O=C(N[C@@H]1C/C=C\C[C@@H](CC(=O)N(CCO)Cc2ccccc2)C(=O)N[C@@H](c2ccccc2)COC1=O)OCC1c2ccccc2-c2ccccc21 | -2 | -1 | i | 10 | -1 | · | ·
CC(C)N(CC#CCC(O)(c1ccccc1)c1ccccc1)C(C)C | -2 | 2 | i | -13 | 4 | i | 0
CC(Oc1cccc(Br)c1)C(=O)NNC(=O)c1ccccn1 (stereo not given) | -4 | -2 | + | -6 | 7 | i | 2
CCCCSc1nnc(CCCCCNC(=O)OC(C)(C)C)o1 | 1 | -1 | + | 2 | 2 | i | 1
Cc1ccc(CNc2ncnc3c2cnn3C2CCCCO2)cc1 (stereo not given) | 0 | -8 | i | 14 | -2 | · | ·
COC(=O)c1ccc(NC(=O)COc2coc(CN3CCc4ccccc43)cc2=O)cc1 | -4 | -4 | i | 0 | -1 | · | ·
COc1ccc(Cl)cc1NC(=O)NCc1ccc2c(c1)OCO2 | -1 | -2 | i | 9 | 1 | · | ·
CCN(CC)c1ccc(C2NC(=O)NC(C)=C2C(=O)Nc2ccccc2)cc1 (stereo not given) | 0 | -5 | + | 5 | 1 | i | 7.5*
CCN(CC)S(=O)(=O)c1ccc2oc(SCC(=O)Nc3cc(C)on3)nc2c1 | -2 | 6 | + | 6 | 2 | i | 1
O=C(Nc1ccccc1)c1cccc(N2C(=O)C3C4CC(C(Br)C4Br)C3C2=O)c1 (stereo not given) | -3 | 3 | i | 4 | 9 | · | ·
O=C(/C=C/c1ccc(F)cc1)NC(Cc1c[nH]c2ccccc12)C(=O)O (stereo not given) | 2 | -3 | i | -4 | 28 | · | ·
CC(C)CNc1ncnc2c1ncn2[C@H]1CN(Cc2ccc(F)cc2)C[C@@H](CO)O1 | 2 | 1 | i | 5 | 10 | · | ·
CCn1nnnc1SCC(=O)N1CCCc2ccccc21 | 2 | 1 | i | -1 | 8 | i | 0
O=C1NC(=O)c2cc(NC(=O)C3CCCO3)ccc21 (stereo not given) | 0 | -1 | i | 3 | 6 | i | 0
O=C(c1ccccc1)N(Cc1ccccc1)c1ccccn1 | 1 | 0 | i | 1 | 21 | · | ·
Cc1nc(C(=O)Nc2cc(Cl)ccc2Cl)nn1-c1cc(OC(C)C)c(Cl)cc1Cl | -1 | 1 | i | 15 | 7 | · | ·
COc1cc(OC)cc(C(=O)NNC(=O)c2ccccn2)c1 | -2 | -3 | + | -3 | -6 | i | 0
O=C(Nc1nc(-c2cccnc2)cs1)c1ccc(S(=O)(=O)N2CCOCC2)cc1 | 1 | -1 | i | 1 | -3 | i | 2
c1ccc2c(c1)NCCS2 | 0 | 7 | + | 6 | 4 | i | 0
Nc1nc(Nc2ccccc2F)nc(N2CCOCC2)c1[N+](=O)[O-] | 0 | 1 | i | -13 | 8 | · | ·
